Measured values taken from paper PMC4153963 (Drugs in R&D, 2014).
“Also recorded” adds a separate entry of the source. Like-named read-outs stand apart in the source and are kept apart here.

Experiments:
[1] = cited from earlier work
serum TG levels = conditions: IPE 4 g/day, MARINE and ANCHOR studies; cited from earlier work
CYP2C9 = conditions: IPE 4 g/day; cited from earlier work
Safety assessments = type: in vivo, human (healthy adult subjects); conditions: healthy subjects
In short: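 Open-label single-centre phase I crossover, healthy adults. Oral H+/K+ ATPase inhibitor 40-mg delayed-release capsule once daily, 1 h before breakfast, days 1–7 and 19–25. Omega-3 ethyl ester 4 g/day as two 1-g capsules twice daily with or after meals, days 12–29. Monitored adverse events, chemistry, hematology, urinalysis, blood pressure, heart rate, respiratory rate, oral temperature and physical examinations.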

CYP3A4 = conditions: IPE 4 g/day; cited from earlier work
[2] = target: cytochrome P450 (CYP) 2C19 (Homo sapiens, UniProt P33261); assay: Drug-drug interaction of IPE with omeprazole, a CYP2C19 substrate; type: in vivo, human (healthy adult subjects); conditions: IPE 4 g/day at steady state, omeprazole 40 mg/day
cytochrome P450 (CYP) 2C19, sequence (P33261 whole entry): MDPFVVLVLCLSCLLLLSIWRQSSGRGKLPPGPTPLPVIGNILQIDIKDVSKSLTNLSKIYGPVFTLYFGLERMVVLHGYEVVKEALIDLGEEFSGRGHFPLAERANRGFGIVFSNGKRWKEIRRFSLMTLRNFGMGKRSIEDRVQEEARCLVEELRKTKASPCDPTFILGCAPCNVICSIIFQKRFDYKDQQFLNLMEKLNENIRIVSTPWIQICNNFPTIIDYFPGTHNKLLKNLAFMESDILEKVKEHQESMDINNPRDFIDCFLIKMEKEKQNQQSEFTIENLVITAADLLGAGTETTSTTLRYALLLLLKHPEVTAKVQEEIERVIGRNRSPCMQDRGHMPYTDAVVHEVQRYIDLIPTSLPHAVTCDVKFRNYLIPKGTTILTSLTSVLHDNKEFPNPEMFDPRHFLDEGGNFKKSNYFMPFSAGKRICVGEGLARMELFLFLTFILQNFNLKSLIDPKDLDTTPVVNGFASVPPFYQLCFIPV

CYP2C8 = conditions: IPE 4 g/day; cited from earlier work
[3] = type: in vivo, human (healthy adult subjects); conditions: for K el: omeprazole 40 mg/day, mean (SD), n = 28
[4] = healthy subjects; cited from earlier work

In the case of `CC/C=C\C/C=C\C/C=C\C/C=C\C/C=C\CCCC(=O)O` [EPA, eicosapentaenoic acid], the “Unesterified fraction of total EPA in plasma” value [1] is listed as less than 1% and the “Time to peak plasma concentrations of EPA” value ([1]; following oral dosing of IPE) is listed as “approximately 5 h”.

For `CC/C=C\C/C=C\C/C=C\C/C=C\C/C=C\CCCC(=O)OCC` [IPE, eicosapentaenoic acid ethyl ester], the “Effect on LDL-C levels” value (serum TG levels) is given as “without significantly increasing”, the “Effect on serum TG levels” value (serum TG levels) is given as “significantly reduce” and the “Effect of IPE on AUC or C max of warfarin (CYP2C9 substrate)” value (CYP2C9) is given as “did not display a significant effect”. The “Safety and tolerability of co-administration of IPE with omeprazole” value (Safety assessments; IPE 4 g/day with omeprazole 40 mg/day) was “safe and well tolerated”, the “Effect of IPE on AUC or C max of atorvastatin (CYP3A4 substrate)” value (CYP3A4) was “did not display a significant effect” and the “Effect of IPE on AUC0–24 and C max of omeprazole (CYP2C19 substrate)” value [2] was “did not significantly change; also recorded: did not inhibit”. The “Effect of IPE on AUC or C max of rosiglitazone (CYP2C8 substrate)” value (CYP2C8) was “did not display a significant effect”.

With `COc1ccc2[nH]c([S+]([O-])Cc3ncc(C)c(OC)c3C)nc2c1` (centres unmarked) [Omeprazole] the “Tolerability of omeprazole alone” value (Safety assessments; omeprazole 40 mg/day) was “well tolerated”, the AUC(0-t) ([3]; human, plasma, po, 40 mg/day) was 3610 ng·h/mL and the K el ([3]; with icosapent ethyl 4 g/day (day 25)) was 0.62 (0.26) L/h. The K el ([3]; without IPE (day 7)) was 0.56 (0.22) L/h and the Elimination half-life [4] was 30 to 60 min.
